Measured values taken from ChEMBL document CHEMBL4823251, “Structure-Based Exploration of Selectivity for ATM Inhibitors in Huntington's Disease” (J Med Chem, 2021).
Values after ≈ are worked out from the molar mass of the structure shown.

Experiments:
[1] = target: T1, Serine-protein kinase ATM (Homo sapiens, UniProt Q13315); assay: Inhibition of full length recombinant FLAG-tagged human ATM assessed as decrease in p53 S15 phosphorylation using full length myc-tagged p53 as substrate incubated for 30 mins in presence of ATP by ELISA
Procedure, shortened: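 Buffer was 25 mM HEPES pH 7.5 with MgCl₂, MnCl₂, Brij-35, glycerol, BSA and DTT (0.1% DMSO); reaction ran 30 min at 20 °C and was stopped with 70 mM EDTA. Product captured on anti-myc-coated plates and detected with anti-p53 pS15, HRP secondary and TMB, absorbance at 450 nm.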

[2] = target: T2, Phosphatidylinositol 3-kinase catalytic subunit type 3 (Homo sapiens, UniProt Q8NEB9); assay: Inhibition of full length recombinant GST-tagged human VPS34 expressed in baculovirus expression system using PI/PS as substrate incubated for 60 mins in presence of ATP at Km concentration by luminescence assay
T2 sequence (Q8NEB9 whole entry): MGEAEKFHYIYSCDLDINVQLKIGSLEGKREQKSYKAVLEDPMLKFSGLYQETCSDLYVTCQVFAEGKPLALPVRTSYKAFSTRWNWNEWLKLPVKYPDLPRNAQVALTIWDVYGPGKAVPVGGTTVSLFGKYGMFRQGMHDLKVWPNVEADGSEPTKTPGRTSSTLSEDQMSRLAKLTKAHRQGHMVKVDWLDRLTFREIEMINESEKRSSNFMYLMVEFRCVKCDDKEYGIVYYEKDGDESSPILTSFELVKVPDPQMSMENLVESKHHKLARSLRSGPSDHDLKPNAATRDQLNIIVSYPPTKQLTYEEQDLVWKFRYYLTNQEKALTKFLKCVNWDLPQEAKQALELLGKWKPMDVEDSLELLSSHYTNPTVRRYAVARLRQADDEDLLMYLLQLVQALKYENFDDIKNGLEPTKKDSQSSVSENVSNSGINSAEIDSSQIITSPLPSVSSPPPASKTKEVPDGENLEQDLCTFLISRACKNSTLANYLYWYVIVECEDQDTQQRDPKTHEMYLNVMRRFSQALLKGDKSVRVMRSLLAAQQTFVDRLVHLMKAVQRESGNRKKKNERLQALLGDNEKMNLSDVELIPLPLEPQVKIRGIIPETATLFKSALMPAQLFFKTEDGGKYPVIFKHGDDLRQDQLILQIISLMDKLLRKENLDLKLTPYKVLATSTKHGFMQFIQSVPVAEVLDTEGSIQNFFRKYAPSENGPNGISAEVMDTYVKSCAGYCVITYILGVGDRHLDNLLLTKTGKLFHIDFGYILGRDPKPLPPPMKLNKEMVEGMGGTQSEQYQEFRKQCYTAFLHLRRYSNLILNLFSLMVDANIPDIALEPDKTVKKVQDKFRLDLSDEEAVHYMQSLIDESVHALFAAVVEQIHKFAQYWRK

[3] = organism: Homo sapiens; assay: Selectivity ratio of Ki for full length recombinant GST-tagged VPS34 expressed in baculovirus expression system using PI/PS as substrate incubated for 60 mins in presence of ATP at Km concentration by luminescence assay to Ki for full length recombinant FLAG-tagged human ATM assessed as decrease in p53 S15 phosphorylation using full length myc-tagged p53 as substrate incubated for 30 mins in presence of ATP by ELISA
Procedure, shortened: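 ADP-Glo luminescence read-out. ATM reaction: 0.75 nM enzyme, 25 nM myc-p53, 10 μM ATP, 30 min at 20 °C, p53 S15 phosphorylation by ELISA. Ki values are means of at least two experiments.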

[4] = Kinetic solubility of the compound in pH 7.4 PBS buffer incubated for 2 hrs using orbital shaker by LC-UV mass spectrometry; type: physicochemical; conditions: read-out: Kinetic_solubility
Procedure, shortened: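 Shaken on an orbital shaker for 2 h at room temperature, then filtered. Filtrate analysed by LC-UV with MS confirmation, calibrated against 200 μM and 10 μM DMSO dilutions.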

[5] = Effective efflux ratio of apparent permeability across basolateral to apical over apical to basolateral side in MDCK-MDR1 cells assessed as efflux ratio after 1 hr by LC-MS/MS analysis; type: ADME, cell-based, Canis lupus familiaris; conditions: dog, mdck-mdr1, 1 h
Procedure, shortened: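 MDCKII MDR1 and wild-type cells seeded at 2 × 10⁵ cells/well in Transwells, cultured 3 days. Test compounds 10 μM in HBSS with 25 mM HEPES pH 7.4, dosed apical or basolateral in duplicate, 1 h at 37 °C. Lucifer yellow monolayer check, wells above 100 nm/s rejected. LC–MS/MS read-out. ER = Papp B>A/A>B. EER = MDR1 ER over wild-type ER.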

[6] = Apparent permeability across apical to basolateral side in MDCK-MDR1 cells after 1 hr by LC-MS/MS analysis; type: ADME, cell-based, Canis lupus familiaris; conditions: dog
Procedure, shortened: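 MDCKII-MDR1 and wild-type cells seeded at 2 × 10⁵ cells/well on Transwells and cultured 3 days. Test compound at 10 μM in HBSS with 25 mM HEPES, pH 7.4, added apical or basolateral in duplicate. Lucifer yellow used as integrity check; wells above 100 nm/s rejected. Sampled after 1 h at 37 °C and quantified by LC–MS/MS. Papp taken from the apical-to-basal direction.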

[7] = Intrinsic clearance in C57Bl/6 mouse pooled liver microsomes at 1 uM measured up to 40 mins in presence of NADPH by LC-MS/MS analysis; type: ADME, Microsome; conditions: read-out: CLH
Procedure, shortened: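 Reaction started with 1 mM NADPH. Sampled at 0, 5, 10, 20 and 40 min, quenched in acetonitrile with internal standard, and analysed by LC–MS/MS.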

[8] = target: DNA-dependent protein kinase catalytic subunit (Homo sapiens, UniProt P78527); assay: Inhibition of DNA-PK isolated from human HeLa nuclear extract using full length His-tagged p53 as substrate measured after 75 mins in presence of ATP by HTRF assay; type: subcellular, Nucleus
Chain of DNA-dependent protein kinase catalytic subunit (P78527 whole entry): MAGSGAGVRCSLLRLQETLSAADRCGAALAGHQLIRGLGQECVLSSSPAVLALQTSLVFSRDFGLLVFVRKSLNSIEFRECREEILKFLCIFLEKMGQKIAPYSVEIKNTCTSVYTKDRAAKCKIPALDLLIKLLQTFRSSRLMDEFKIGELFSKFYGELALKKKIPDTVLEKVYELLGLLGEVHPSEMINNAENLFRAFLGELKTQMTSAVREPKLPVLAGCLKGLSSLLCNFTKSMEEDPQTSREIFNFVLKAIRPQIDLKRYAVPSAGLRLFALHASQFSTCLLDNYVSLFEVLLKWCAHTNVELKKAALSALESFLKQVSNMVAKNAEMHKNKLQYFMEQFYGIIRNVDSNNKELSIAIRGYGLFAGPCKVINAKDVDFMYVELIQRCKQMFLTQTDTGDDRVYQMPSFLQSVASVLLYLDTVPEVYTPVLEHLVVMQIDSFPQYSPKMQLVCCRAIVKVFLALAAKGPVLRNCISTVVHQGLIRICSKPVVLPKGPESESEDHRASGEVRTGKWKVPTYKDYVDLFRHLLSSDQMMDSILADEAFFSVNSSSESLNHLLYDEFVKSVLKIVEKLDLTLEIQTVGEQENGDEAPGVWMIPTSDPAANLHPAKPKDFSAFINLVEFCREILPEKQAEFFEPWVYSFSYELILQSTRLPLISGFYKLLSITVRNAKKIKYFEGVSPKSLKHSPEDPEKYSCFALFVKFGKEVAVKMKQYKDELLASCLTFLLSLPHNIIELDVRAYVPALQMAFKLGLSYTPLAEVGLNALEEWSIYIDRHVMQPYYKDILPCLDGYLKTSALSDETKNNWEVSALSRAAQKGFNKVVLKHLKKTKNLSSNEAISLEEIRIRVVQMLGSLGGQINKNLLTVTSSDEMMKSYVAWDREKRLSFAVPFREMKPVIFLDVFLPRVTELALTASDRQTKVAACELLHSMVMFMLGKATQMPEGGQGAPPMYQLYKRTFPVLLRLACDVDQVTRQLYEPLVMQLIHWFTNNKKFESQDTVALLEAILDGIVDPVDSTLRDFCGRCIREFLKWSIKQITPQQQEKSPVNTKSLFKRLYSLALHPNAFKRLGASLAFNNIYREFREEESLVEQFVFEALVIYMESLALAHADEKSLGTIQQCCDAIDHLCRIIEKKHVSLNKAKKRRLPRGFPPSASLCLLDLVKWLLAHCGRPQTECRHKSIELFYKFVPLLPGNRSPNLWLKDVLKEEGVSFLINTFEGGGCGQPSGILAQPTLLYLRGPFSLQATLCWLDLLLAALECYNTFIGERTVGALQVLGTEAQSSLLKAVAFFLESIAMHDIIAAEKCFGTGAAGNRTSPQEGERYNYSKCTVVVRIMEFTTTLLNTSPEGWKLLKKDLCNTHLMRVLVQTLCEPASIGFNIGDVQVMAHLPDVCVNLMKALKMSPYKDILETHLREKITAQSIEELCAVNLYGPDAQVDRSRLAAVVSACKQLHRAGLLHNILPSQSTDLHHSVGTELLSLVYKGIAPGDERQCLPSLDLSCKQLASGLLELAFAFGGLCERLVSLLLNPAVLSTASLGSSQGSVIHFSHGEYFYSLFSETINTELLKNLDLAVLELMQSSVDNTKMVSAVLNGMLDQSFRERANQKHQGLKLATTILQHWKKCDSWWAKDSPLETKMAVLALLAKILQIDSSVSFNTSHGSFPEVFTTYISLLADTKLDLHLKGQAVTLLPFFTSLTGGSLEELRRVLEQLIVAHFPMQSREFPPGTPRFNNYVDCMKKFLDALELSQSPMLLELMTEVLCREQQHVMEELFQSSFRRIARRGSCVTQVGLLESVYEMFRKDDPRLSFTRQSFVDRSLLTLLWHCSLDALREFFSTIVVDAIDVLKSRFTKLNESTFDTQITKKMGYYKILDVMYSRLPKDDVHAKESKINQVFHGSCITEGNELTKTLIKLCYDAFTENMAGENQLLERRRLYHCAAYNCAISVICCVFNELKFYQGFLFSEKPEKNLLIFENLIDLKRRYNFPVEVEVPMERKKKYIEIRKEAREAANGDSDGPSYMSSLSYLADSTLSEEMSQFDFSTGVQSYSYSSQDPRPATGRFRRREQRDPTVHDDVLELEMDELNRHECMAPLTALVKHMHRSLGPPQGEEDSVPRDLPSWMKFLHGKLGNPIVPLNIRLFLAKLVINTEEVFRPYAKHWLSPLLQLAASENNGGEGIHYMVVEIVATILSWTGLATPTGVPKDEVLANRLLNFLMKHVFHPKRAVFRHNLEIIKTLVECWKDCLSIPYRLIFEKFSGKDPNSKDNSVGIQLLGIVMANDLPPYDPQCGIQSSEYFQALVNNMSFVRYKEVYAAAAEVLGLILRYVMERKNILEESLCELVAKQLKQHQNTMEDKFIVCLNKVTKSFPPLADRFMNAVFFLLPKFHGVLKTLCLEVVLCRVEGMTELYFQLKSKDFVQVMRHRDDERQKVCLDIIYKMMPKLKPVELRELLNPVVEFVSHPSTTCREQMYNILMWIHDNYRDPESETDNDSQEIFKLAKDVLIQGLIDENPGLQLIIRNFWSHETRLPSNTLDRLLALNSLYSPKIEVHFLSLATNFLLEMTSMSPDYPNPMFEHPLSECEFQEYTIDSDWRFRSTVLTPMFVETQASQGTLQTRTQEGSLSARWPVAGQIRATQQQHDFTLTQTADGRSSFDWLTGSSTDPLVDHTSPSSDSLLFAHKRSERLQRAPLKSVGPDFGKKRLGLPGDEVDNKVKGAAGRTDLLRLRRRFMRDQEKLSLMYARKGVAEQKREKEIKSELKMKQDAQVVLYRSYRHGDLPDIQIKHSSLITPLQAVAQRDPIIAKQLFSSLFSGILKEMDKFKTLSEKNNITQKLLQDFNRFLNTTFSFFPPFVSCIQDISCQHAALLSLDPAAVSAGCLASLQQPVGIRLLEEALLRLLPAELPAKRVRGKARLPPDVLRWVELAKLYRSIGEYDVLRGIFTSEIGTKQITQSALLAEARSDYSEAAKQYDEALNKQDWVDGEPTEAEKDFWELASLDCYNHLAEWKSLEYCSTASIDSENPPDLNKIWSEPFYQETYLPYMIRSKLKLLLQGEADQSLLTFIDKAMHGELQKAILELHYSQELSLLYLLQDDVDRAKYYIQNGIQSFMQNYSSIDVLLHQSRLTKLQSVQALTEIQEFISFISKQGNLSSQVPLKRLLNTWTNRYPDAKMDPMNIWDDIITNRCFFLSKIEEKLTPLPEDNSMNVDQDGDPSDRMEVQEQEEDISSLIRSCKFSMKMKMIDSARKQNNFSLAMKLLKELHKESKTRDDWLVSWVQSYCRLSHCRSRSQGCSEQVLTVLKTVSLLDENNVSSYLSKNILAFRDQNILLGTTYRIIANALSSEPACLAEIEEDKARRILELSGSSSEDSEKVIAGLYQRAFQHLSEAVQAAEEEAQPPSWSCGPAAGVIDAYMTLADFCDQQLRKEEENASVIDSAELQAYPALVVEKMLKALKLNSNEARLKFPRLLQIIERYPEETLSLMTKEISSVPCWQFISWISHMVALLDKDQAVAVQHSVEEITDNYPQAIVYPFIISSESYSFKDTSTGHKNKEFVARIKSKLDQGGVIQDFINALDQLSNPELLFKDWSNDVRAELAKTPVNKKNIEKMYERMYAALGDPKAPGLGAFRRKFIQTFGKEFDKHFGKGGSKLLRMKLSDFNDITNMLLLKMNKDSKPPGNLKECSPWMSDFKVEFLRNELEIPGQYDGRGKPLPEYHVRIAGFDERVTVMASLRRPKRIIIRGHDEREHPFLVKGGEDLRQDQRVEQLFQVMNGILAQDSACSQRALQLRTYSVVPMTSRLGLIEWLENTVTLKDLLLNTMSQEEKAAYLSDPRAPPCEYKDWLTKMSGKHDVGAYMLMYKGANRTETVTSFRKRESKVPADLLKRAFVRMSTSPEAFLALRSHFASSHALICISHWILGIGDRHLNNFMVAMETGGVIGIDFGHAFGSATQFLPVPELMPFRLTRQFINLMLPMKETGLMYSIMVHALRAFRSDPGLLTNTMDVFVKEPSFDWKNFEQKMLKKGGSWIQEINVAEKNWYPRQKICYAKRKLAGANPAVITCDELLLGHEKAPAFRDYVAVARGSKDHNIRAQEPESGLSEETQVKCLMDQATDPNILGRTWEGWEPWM
Procedure, shortened: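 Buffer was 50 mM HEPES pH 7.5, 5 mM MgCl₂, 0.01% Brij35, 1 mM DTT and 1 μg/mL sheared calf thymus DNA; reaction ran 75 min at 20 °C. Stopped with d2-anti-6HIS and cryptate anti-phospho-p53 antibodies in KF/EDTA buffer. Read at 665/620 nm after 7 h.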

[9] = target: Serine/threonine-protein kinase ATR (Homo sapiens, UniProt Q13535); assay: Inhibition of ATR in human HT-29 cells assessed as reduction in CHK1 phosphorylation incubated for 4 hrs; type: cell-based
Procedure, shortened: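 HT29 cells seeded at 25k/well overnight, then treated with compound titrations (0.3% DMSO) plus 10 μM gemcitabine for 4 h. Cells fixed in paraformaldehyde, permeabilized with Triton-X, and stained for phospho-Chk1 and total Chk1 using LI-COR IRDye detection. Ratio normalized to DMSO and 30 μM AZ-20 controls. IC50 is the mean of at least two experiments.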

[10] = organism: Homo sapiens; assay: Selectivity ratio of Ki for DNA-PK isolated from human HeLa nuclear extract using full length His-tagged p53 as substrate measured after 75 mins in presence of ATP by HTRF assay to Ki for full length recombinant FLAG-tagged human ATM assessed as decrease in p53 S15 phosphorylation using full length myc-tagged p53 as substrate incubated for 30 mins in presence of ATP by ELISA
Procedure, shortened: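 HTRF detection of p53 S15 phosphorylation. ATM reaction: 0.75 nM enzyme, 25 nM myc-p53, 10 μM ATP, 30 min at 20 °C, anti-myc capture ELISA. Ki values are means of at least two experiments.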

[11] = target: Serine/threonine-protein kinase mTOR (Homo sapiens, UniProt P42345); assay: Binding affinity to mTOR (unknown origin)
[12] = Clearance in C57Bl/6 mouse at 2 mg/kg, iv administered as single dose; type: ADME, organism-based; conditions: in vivo
Procedure, shortened: (§1)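 Male C57BL/6 mice given a slow tail-vein bolus of a 0.4 mg/mL solution in 10:40:50 DMSO/PEG/H₂O, at 2 mg/kg (5 mL/kg) or 0.8 mg/kg (2 mL/kg). Plasma and brain sampled over 8 h, n = 3 per time point, and measured by LC–MS/MS. Noncompartmental analysis on mean concentrations with linear-trapezoidal AUC. Kp is the brain/plasma AUC ratio of total concentrations; Kpuu uses free concentrations, corrected by equilibrium-dialysis plasma and brain binding.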

[13] = Volume of distribution at steady state in C57Bl/6 mouse at 2 mg/kg, iv administered as single dose; type: ADME, organism-based; conditions: in vivo, read-out: Vdss; procedure, shortened: as §1
[14] = Half life in C57Bl/6 mouse at 2 mg/kg, iv administered as single dose; type: ADME, organism-based; conditions: in vivo; procedure, shortened: as §1
[15] = Brain to plasma permeability coefficient, Kp in C57Bl/6 mouse at 2 mg/kg, iv administered as single dose; type: ADME, organism-based; conditions: brain and plasma; procedure, shortened: as §1
[16] = Unbound brain-to-plasma concentration ratio in C57Bl/6 mouse at 2 mg/kg, iv administered as single dose; type: ADME, organism-based; conditions: brain and plasma, read-out: K(p,uu,brain); procedure, shortened: as §1
[17] = target: T1, Serine-protein kinase ATM; assay: Inhibition of ATM in human U2OS cells assessed as reduction in etoposide-stimulated KAP1 phosphorylation incubated for 60 mins by immunoreactivity assay; type: cell-based
Procedure, shortened: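 U2OS cells plated overnight at 6k cells/well (37 °C, 5% CO₂), then treated with compound titrations (0.3% DMSO) plus 100 μM etoposide for 60 min. Cells fixed in cold methanol and stained for phospho-KAP1 and total KAP1 using IRDye secondaries on a LI-COR Odyssey. IC50 is the mean of at least two experiments.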

[18] = target: T2, Phosphatidylinositol 3-kinase catalytic subunit type 3; assay: Binding affinity to VPS34 (unknown origin)
[19] = Bioavailability in C57Bl/6 mouse at 10 mg/kg, po or 2 mg/kg, iv; conditions: in vivo
[20] = Clearance in C57Bl/6 mouse at 0.8 mg/kg, iv administered as single dose; type: ADME, organism-based; conditions: in vivo; procedure, shortened: as §1
[21] = Volume of distribution at steady state in C57Bl/6 mouse at 0.8 mg/kg, iv administered as single dose; type: ADME, organism-based; conditions: in vivo, read-out: Vdss; procedure, shortened: as §1
[22] = Half life in C57Bl/6 mouse at 0.8 mg/kg, iv administered as single dose; type: ADME, organism-based; conditions: in vivo; procedure, shortened: as §1
[23] = Brain to plasma permeability coefficient, Kp in C57Bl/6 mouse at 0.8 mg/kg, iv administered as single dose; type: ADME, organism-based; conditions: brain and plasma; procedure, shortened: as §1
[24] = Unbound brain-to-plasma concentration ratio in C57Bl/6 mouse at 0.8 mg/kg, iv administered as single dose; type: ADME, organism-based; conditions: brain and plasma, read-out: K(p,uu,brain); procedure, shortened: as §1
[25] = Bioavailability in C57Bl/6 mouse at 10 mg/kg, po or 0.8 mg/kg, iv; type: ADME, organism-based; conditions: in vivo
Procedure, shortened: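 An IV reference dose of 0.8 mg/kg was given. Plasma measured by LC–MS/MS, n = 3 per time point. %F calculated as dose-normalized PO AUCinf divided by dose-normalized IV AUCinf.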

SMILES	Ki [1]	Ki [2]	Ratio Ki [3]	solubility kinetic at 2 h [4]	Ratio [5]	Papp A→B at 1 h [6]	CLint scaled at 1 µM [7]	Ki [8]	IC50 [9]	Ratio Ki [10]	clearance [12]	Vd [13]	half-life [14]	Kp [15]	Kp uu [16]	IC50 [17]	also measured
O=c1cc(N2CCOCC2)cc(N2C[C@H]3C[C@H]3[C@@H]2Cc2ccccc2)[nH]1	2 nM	98 nM	49	59 µg/mL (≈ 168 µM)	6.7	65.7 ×10⁻⁶ cm/s	< 75 mL/min/kg	160 nM	> 30 µM	80	33.3 mL/min/kg	4.7 L/kg	144 min	0.23	0.12		Kd [11]: 4.6 µM
O=c1cc(N2CCOCC2)cc(N2CCCCC[C@@H]2Cc2ccccc2)[nH]1	1 nM	50 nM	50	> 58 µg/mL	4.3	55.6 ×10⁻⁶ cm/s	69 mL/min/kg	180 nM	> 30 µM	180	35 mL/min/kg	3.4 L/kg	96 min	0.41	0.18	230 nM	Kd [18]: 11 µM; bioavailability [19]: 68%
C[C@@H]1CCN(c2nc(N3CCOCC3)cc(=O)[nH]2)[C@H]1Cc1ccccc1	0.4 nM	6 nM	15	33 µg/mL (≈ 93.1 µM)				110 nM	5.5 µM	275						90 nM	clearance [20]: 115 mL/min/kg; Vd [21]: 11 L/kg; half-life [22]: 45 min; Kp [23]: 1; Kp uu [24]: 0.47; bioavailability [25]: 78%
